Columns and labels:
[1] = tested on: Human immunodeficiency virus; assay: Antiviral activity against HIV with reverse transcriptase L100I/K103N double mutant assessed as inhibition of viral replication; type: functional, organism-based; conditions: Human immunodeficiency virus 1
[2] = tested on: Human immunodeficiency virus; assay: Antiviral activity against HIV with reverse transcriptase K101E/Y181C/G190A mutant assessed as inhibition of viral replication relative to wild type; type: functional
[3] = Inhibition of RNA-dependent DNA polymerase activity of wild type HIV reverse transcriptase assessed as BrdU incorporation by standard ECL assay; set-up: species or system Human immunodeficiency virus
Procedure, shortened: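 Purified recombinant wild-type RT polymerase activity was measured using a 500-nt heteropolymeric RNA template and a biotinylated DNA primer. BrdU incorporation was detected with a ruthenylated anti-BrdU antibody by electrochemiluminescence. Ki is the geometric mean of at least two determinations, each within 25% of the mean.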

[4] = tested on: Human immunodeficiency virus; assay: Antiviral activity against HIV with reverse transcriptase K103N/Y181C double mutant assessed as inhibition of viral replication relative to wild type; type: functional
[5] = tested on: Human immunodeficiency virus; assay: Antiviral activity against wild type HIV H9-3B infected in human MT2 cells assessed as inhibition of viral replication measuring p24 level after 3 days in presence of 10% fetal bovine serum; type: functional; conditions: Human immunodeficiency virus 1, MT2, Serum; read-out: CIC95
Procedure, shortened: (§1)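 Multiple-cycle spread assay in MT2 cells with wild-type H9IIIB virus. Cells were infected overnight at moi ≈ 0.01 without compound, washed, then cultured 3 days across varying compound concentrations in RPMI 1640 with 10% FBS or 50% NHS. p24 was measured in supernatants. CIC95 is the lowest concentration inhibiting replication ≥95%, as the geometric mean of ≥2 determinations.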

[6] = tested on: Human immunodeficiency virus; assay: Antiviral activity against HIV with reverse transcriptase L100I mutant assessed as inhibition of viral replication; type: functional, organism-based; conditions: Human immunodeficiency virus 1
[7] = tested on: Human immunodeficiency virus; assay: Antiviral activity against HIV with reverse transcriptase K103N/P225H double mutant assessed as inhibition of viral replication relative to wild type; type: functional
[8] = tested on: Human immunodeficiency virus; assay: Antiviral activity against HIV with reverse transcriptase Y181C mutant infected in human MT2 cells assessed as inhibition of viral replication measuring p24 level after 3 days in presence of 10% fetal bovine serum; type: functional; conditions: Human immunodeficiency virus 1, MT2, Serum, 72 h; read-out: CIC95
Procedure, shortened: (§2)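 Multiple-cycle replication (Spread) assay in MT2 cells with H9IIIB-background mutant virus. Cells were infected overnight at moi ≈ 0.01 without compound, washed, then cultured 3 days across a range of compound concentrations in medium with 10% FBS. p24 was measured in supernatants. CIC95 is the lowest concentration inhibiting replication by ≥95%, reported as the geometric mean of ≥2 determinations.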

[9] = tested on: Human immunodeficiency virus; assay: Antiviral activity against HIV with reverse transcriptase K103N/G190A double mutant assessed as inhibition of viral replication relative to wild type; type: functional
[10] = tested on: Human immunodeficiency virus; assay: Antiviral activity against wild type HIV H9-3B infected in human MT2 cells assessed as inhibition of viral replication measuring p24 level after 3 days in presence of 50% normal human serum; type: functional; conditions: Human immunodeficiency virus 1, H9-3B, 72 h, read-out: CIC95; procedure, shortened: as §1
[11] = tested on: Human immunodeficiency virus; assay: Antiviral activity against HIV with reverse transcriptase K103N mutant infected in human MT2 cells assessed as inhibition of viral replication measuring p24 level after 3 days in presence of 10% fetal bovine serum; type: functional; conditions: Human immunodeficiency virus 1, MT2, Serum, 72 h; read-out: CIC95; procedure, shortened: as §2
[12] = tested on: Human immunodeficiency virus; assay: Antiviral activity against HIV with reverse transcriptase G190A mutant assessed as inhibition of viral replication; type: functional, organism-based; conditions: Human immunodeficiency virus 1
[13] = tested on: Human immunodeficiency virus; assay: Antiviral activity against HIV with reverse transcriptase L100I/K103N double mutant assessed as inhibition of viral replication relative to wild type; type: functional
[14] = tested on: Human immunodeficiency virus; assay: Antiviral activity against HIV with reverse transcriptase K103N/Y181C double mutant infected in human MT2 cells assessed as inhibition of viral replication measuring p24 level after 3 days in presence of 10% fetal bovine serum; type: functional; conditions: Human immunodeficiency virus 1, MT2, Serum, 72 h; read-out: CIC95; procedure, shortened: as §2
[15] = tested on: Human immunodeficiency virus; assay: Antiviral activity against HIV with reverse transcriptase G190A mutant assessed as inhibition of viral replication relative to wild type; type: functional
[16] = tested on: Human immunodeficiency virus; assay: Antiviral activity against HIV with reverse transcriptase K103N/Y181C/G190A mutant assessed as inhibition of viral replication relative to wild type; type: functional
[17] = tested on: Human immunodeficiency virus; assay: Antiviral activity against HIV with reverse transcriptase K101E/G190A double mutant assessed as inhibition of viral replication relative to wild type; type: functional
[18] = tested on: Human immunodeficiency virus; assay: Antiviral activity against HIV with reverse transcriptase K101E/G190A double mutant assessed as inhibition of viral replication; type: functional, organism-based; conditions: Human immunodeficiency virus 1
[19] = tested on: Human immunodeficiency virus; assay: Antiviral activity against HIV with reverse transcriptase Y181C mutant assessed as inhibition of viral replication; type: functional, organism-based; conditions: Human immunodeficiency virus 1
[20] = tested on: Human immunodeficiency virus; assay: Antiviral activity against HIV with reverse transcriptase L100I mutant assessed as inhibition of viral replication relative to wild type; type: functional
[21] = target: Human immunodeficiency virus type 1 reverse transcriptase (Human immunodeficiency virus 1, UniProt Q72547, K103N); assay: Inhibition of RNA-dependent DNA polymerase activity of recombinant HIV reverse transcriptase K103N mutant assessed as BrdU incorporation by standard ECL assay
[22] = tested on: Human immunodeficiency virus; assay: Antiviral activity against HIV with reverse transcriptase G190S mutant assessed as inhibition of viral replication; type: functional, organism-based; conditions: Human immunodeficiency virus 1
[23] = tested on: Human immunodeficiency virus; assay: Antiviral activity against HIV with reverse transcriptase K103N mutant assessed as inhibition of viral replication; type: functional, organism-based; conditions: Human immunodeficiency virus 1
[24] = tested on: Human immunodeficiency virus; assay: Antiviral activity against HIV with reverse transcriptase Y181C/G190A double mutant assessed as inhibition of viral replication; type: functional, organism-based; conditions: Human immunodeficiency virus 1
[25] = tested on: Human immunodeficiency virus; assay: Antiviral activity against HIV with reverse transcriptase K103N/Y181C double mutant assessed as inhibition of viral replication; type: functional, organism-based; conditions: Human immunodeficiency virus 1
[26] = tested on: Human immunodeficiency virus; assay: Antiviral activity against HIV with reverse transcriptase K103N mutant assessed as inhibition of viral replication relative to wild type; type: functional
[27] = tested on: Human immunodeficiency virus; assay: Antiviral activity against HIV with reverse transcriptase Y188L mutant assessed as inhibition of viral replication; type: functional, organism-based; conditions: Human immunodeficiency virus 1
[28] = tested on: Human immunodeficiency virus; assay: Antiviral activity against HIV with reverse transcriptase CNDO mutant assessed as inhibition of viral replication relative to wild type; type: functional
[29] = tested on: Human immunodeficiency virus; assay: Antiviral activity against HIV with reverse transcriptase Y188L mutant assessed as inhibition of viral replication relative to wild type; type: functional
[30] = tested on: Human immunodeficiency virus; assay: Antiviral activity against HIV with reverse transcriptase K103N/P225H double mutant assessed as inhibition of viral replication; type: functional, organism-based; conditions: Human immunodeficiency virus 1
[31] = tested on: Human immunodeficiency virus; assay: Antiviral activity against HIV with reverse transcriptase Y181C/G190A double mutant assessed as inhibition of viral replication relative to wild type; type: functional
[32] = tested on: Human immunodeficiency virus; assay: Antiviral activity against HIV with reverse transcriptase MDRC4 mutant assessed as inhibition of viral replication; type: functional, organism-based; conditions: Human immunodeficiency virus 1
[33] = tested on: Human immunodeficiency virus; assay: Antiviral activity against HIV with reverse transcriptase K103N/G190A double mutant assessed as inhibition of viral replication; type: functional, organism-based; conditions: Human immunodeficiency virus 1
[34] = tested on: Human immunodeficiency virus; assay: Antiviral activity against HIV with reverse transcriptase V106A/G190A/F227L mutant assessed as inhibition of viral replication; type: functional, organism-based; conditions: Human immunodeficiency virus 1
[35] = tested on: Human immunodeficiency virus; assay: Antiviral activity against HIV with reverse transcriptase K103N/Y181C/G190A mutant assessed as inhibition of viral replication; type: functional, organism-based; conditions: Human immunodeficiency virus 1
[36] = tested on: Human immunodeficiency virus; assay: Antiviral activity against HIV with reverse transcriptase K101E/Y181C/G190A mutant assessed as inhibition of viral replication; type: functional, organism-based; conditions: Human immunodeficiency virus 1
[37] = tested on: Human immunodeficiency virus; assay: Antiviral activity against HIV with reverse transcriptase G190S mutant assessed as inhibition of viral replication relative to wild type; type: functional
[38] = tested on: Human immunodeficiency virus; assay: Antiviral activity against HIV with reverse transcriptase Y181C mutant assessed as inhibition of viral replication relative to wild type; type: functional
[39] = tested on: Human immunodeficiency virus; assay: Antiviral activity against HIV with reverse transcriptase MDRC4 mutant assessed as inhibition of viral replication relative to wild type; type: functional
[40] = tested on: Human immunodeficiency virus; assay: Antiviral activity against HIV with reverse transcriptase CNDO mutant assessed as inhibition of viral replication; type: functional, organism-based; conditions: Human immunodeficiency virus 1
[41] = tested on: Human immunodeficiency virus; assay: Antiviral activity against HIV with reverse transcriptase V106A/G190A/F227L mutant assessed as inhibition of viral replication relative to wild type; type: functional

In the case of `N#Cc1cc(Cl)cc(Oc2cc(OCc3n[nH]c4ncccc34)ccc2Cl)c1`, the IC50 [1] is reported as 16.5 nM, the “fold change (FC)” value [2] is reported as 10.55 and the Ki [3] is reported as 0.1 nM. The “fold change (FC)” value [4] was 21.45, the IC95 [5] was 10 nM and the IC50 [6] was 0.7 nM. The “fold change (FC)” value [7] was 3.27, the IC95 [8] was 22 nM and the “fold change (FC)” value [9] was 2.18. For the same compound, the IC95 [10] was 52 nM, the IC95 [11] was 15 nM and the IC50 [12] was 1.8 nM. For the same compound, the “fold change (FC)” value [13] was 15, the IC95 [14] was 53 nM and the “fold change (FC)” value [15] was 1.64. For the same compound, the “fold change (FC)” value [16] was 28.09, the “fold change (FC)” value [17] was 1.91 and the IC50 [18] was 2.1 nM. For the same compound, the IC50 [19] was 3.1 nM, the “fold change (FC)” value [20] was 0.64 and the Ki [21] was 0.2 nM. For the same compound, the IC50 [22] was 4.8 nM, the IC50 [23] was 1.6 nM and the IC50 [24] was 4.6 nM. The IC50 [25] was 23.6 nM, the “fold change (FC)” value [26] was 1.45 and the IC50 [27] was 616 nM. For the same compound, the “fold change (FC)” value [28] was 1, the “fold change (FC)” value [29] was 560.18 and the IC50 [30] was 3.6 nM. The “fold change (FC)” value [31] was 4.18, the IC50 [32] was 5.1 nM and the IC50 [33] was 2.4 nM. It also gave an IC50 [34] greater than 1000 nM, an IC50 [35] of 30.9 nM and an IC50 [36] of 11.6 nM. For the same compound, the “fold change (FC)” value [37] was 4.36, the “fold change (FC)” value [38] was 2.82 and the “fold change (FC)” value [39] was 4.64. The IC50 [40] was 1.1 nM and the “fold change (FC)” value [41] was greater than 909.
